We go through 18 compounds from ChEMBL document CHEMBL1138835, “Inhibitors of multiple mutants of Plasmodium falciparum dihydrofolate reductase and their antimalarial activities” (J Med Chem, 2004).

The Ki is a measure of affinity in units of concentration, obtained from inhibition or displacement. For orientation: IC50 means the concentration needed to halve the response being measured. The low end stands for greater potency, the high end for weaker potency.

Assay [1] concerns Bifunctional dihydrofolate reductase-thymidylate synthase (Plasmodium falciparum K1), P13922 [UNDEFINED MUTATION]. Put plainly: Ratio of binding affinity for mutant (A16V+S108T) to that of wild type dihydrofolate reductase. The essentials:
(§1)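 Each ratio is Ki for the mutant PfDHFR divided by Ki for wild-type PfDHFR. The recombinant enzymes were expressed in E. coli BL21(DE3)pLysS and purified on methotrexate-Sepharose. Ki was derived assuming inhibitors compete with substrate binding.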

The target of assay [2] is Bifunctional dihydrofolate reductase-thymidylate synthase (Plasmodium falciparum K1, UniProt P13922, C59R/I164L/N51I/S108N). Description: Binding affinity towards mutant dihydrofolate reductase (N51I+C59R+S108N+I164L DHFR) of Plasmodium falciparum.
The target of assay [3] is Bifunctional dihydrofolate reductase-thymidylate synthase (Plasmodium falciparum K1, UniProt P13922, A16V/S108T). Put plainly: Binding affinity towards mutant dihydrofolate reductase (A16V+S108T DHFR) of Plasmodium falciparum.
Assay [4] addresses Bifunctional dihydrofolate reductase-thymidylate synthase (Plasmodium falciparum K1) (UniProt P13922). Put plainly: Ratio of binding affinity for mutant (N51I+C59R+S108N) to that of wild type dihydrofolate reductase. The essentials: as §1
In assay [5] the test system is Bifunctional dihydrofolate reductase-thymidylate synthase (Plasmodium falciparum K1), P13922 [UNDEFINED MUTATION]. Put plainly: Ratio of binding affinity for mutant (N51I+C59R+S108N+I164L) to that of wild type dihydrofolate reductase. The essentials:
as §1

Assay [6] concerns the target Bifunctional dihydrofolate reductase-thymidylate synthase (Plasmodium falciparum K1, UniProt P13922, C59R/I164L/S108N). Put plainly: Binding affinity towards mutant dihydrofolate reductase (C59R+S108N+I164L DHFR) of Plasmodium falciparum.
Assay [7] has as its target Bifunctional dihydrofolate reductase-thymidylate synthase (Plasmodium falciparum K1, UniProt P13922, C59R/N51I/S108N). Description: Binding affinity towards mutant dihydrofolate reductase (N51I+C59R+S108N DHFR) of Plasmodium falciparum.
In assay [8] the test system is Bifunctional dihydrofolate reductase-thymidylate synthase (Plasmodium falciparum K1), P13922 [UNDEFINED MUTATION]. Description: Ratio of binding affinity for mutant (C59R+S108N+I164L) to that of wild type dihydrofolate reductase. The essentials: as §1
For assay [9], the system named is KB. Put plainly: Relative antiplasmodial activity to cytotoxicity in Plasmodium falciparum Csl-2 infected KB cells. It counts as functional.
The test system of assay [10] is Vero. Put plainly: In vitro cytotoxicity against Plasmodium falciparum infected vero cell line. It counts as functional, cell-based. The settings on record: Chlorocebus sabaeus. In outline:
(§2)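 Cytotoxicity (IC50, μM) run against three mammalian lines: Vero (African green monkey kidney fibroblasts), KB (human epidermoid carcinoma) and BC (human breast cancer). Testing followed the Skehan et al. protocol.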

Assay [11] deals with Vero. Description: Relative antiplasmodial activity to cytotoxicity in Plasmodium falciparum Csl-2 infected Vero cells. It counts as functional.
The subject of assay [12] is BC. Description: In vitro cytotoxicity against BC cell line. The settings on record: Homo sapiens.
The subject of assay [13] is Vero. Put plainly: Relative antiplasmodial activity to cytotoxicity in Plasmodium falciparum TM4/8.2 infected Vero cells. It is filed as functional.
In assay [14] the test system is KB. Put plainly: Relative antiplasmodial activity to cytotoxicity in Plasmodium falciparum TM4/8.2 infected KB cells. It is filed as functional.
For assay [15], the system named is Vero. Description: Relative antiplasmodial activity to cytotoxicity in Plasmodium falciparum V1/S infected Vero cells. It is filed as functional.
In assay [16] the test system is KB. Description: In vitro cytotoxicity against Plasmodium falciparum infected KB cell line. It is filed as functional, cell-based. The settings on record: Homo sapiens. The essentials:
as §2

Assay [17] concerns BC. Description: Relative antiplasmodial activity to cytotoxicity in Plasmodium falciparum TM4/8.2 infected BC cells. It is filed as functional.
The test system of assay [18] is BC. Put plainly: Relative antiplasmodial activity to cytotoxicity in Plasmodium falciparum Csl-2 infected BC cells. It counts as functional.
Assay [19] relates to KB. Description: Relative antiplasmodial activity to cytotoxicity in Plasmodium falciparum V1/S infected KB cells. It counts as functional.

Chain of Bifunctional dihydrofolate reductase-thymidylate synthase (Plasmodium falciparum K1) (P13922 whole entry, looked up): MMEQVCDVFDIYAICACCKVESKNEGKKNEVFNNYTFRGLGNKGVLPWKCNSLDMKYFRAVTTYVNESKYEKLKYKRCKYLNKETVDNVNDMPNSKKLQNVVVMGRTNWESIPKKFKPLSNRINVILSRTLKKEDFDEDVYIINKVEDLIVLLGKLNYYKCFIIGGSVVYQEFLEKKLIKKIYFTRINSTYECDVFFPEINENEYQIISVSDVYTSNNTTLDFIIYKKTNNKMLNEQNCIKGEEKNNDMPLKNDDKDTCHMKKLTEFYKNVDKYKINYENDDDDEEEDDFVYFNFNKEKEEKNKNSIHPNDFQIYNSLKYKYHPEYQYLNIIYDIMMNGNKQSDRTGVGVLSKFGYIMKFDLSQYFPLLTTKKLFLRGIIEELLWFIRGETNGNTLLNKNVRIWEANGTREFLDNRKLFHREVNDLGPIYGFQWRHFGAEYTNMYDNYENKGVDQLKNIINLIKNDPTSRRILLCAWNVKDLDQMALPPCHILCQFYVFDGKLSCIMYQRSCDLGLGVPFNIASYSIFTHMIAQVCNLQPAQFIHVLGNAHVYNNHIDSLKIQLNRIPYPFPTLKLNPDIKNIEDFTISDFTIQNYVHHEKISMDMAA
Chain of Bifunctional dihydrofolate reductase-thymidylate synthase (Plasmodium falciparum K1, UniProt P13922, C59R/I164L/N51I/S108N) (P13922 whole entry, looked up, stated change not applied): as the sequence (P13922 whole entry, looked up) above
Chain of Bifunctional dihydrofolate reductase-thymidylate synthase (Plasmodium falciparum K1), P13922 [UNDEFINED MUTATION] (P13922 whole entry, looked up, stated change not applied): as the sequence (P13922 whole entry, looked up) above
Chain of Bifunctional dihydrofolate reductase-thymidylate synthase (Plasmodium falciparum K1, UniProt P13922, A16V/S108T) (P13922 whole entry, looked up, stated change not applied): as the sequence (P13922 whole entry, looked up) above
Chain of Bifunctional dihydrofolate reductase-thymidylate synthase (Plasmodium falciparum K1, UniProt P13922, C59R/I164L/S108N) (P13922 whole entry, looked up, stated change not applied): as the sequence (P13922 whole entry, looked up) above
Chain of Bifunctional dihydrofolate reductase-thymidylate synthase (Plasmodium falciparum K1, UniProt P13922, C59R/N51I/S108N) (P13922 whole entry, looked up, stated change not applied): as the sequence (P13922 whole entry, looked up) above

As to `NC1=NC(c2cccc(OCc3ccccc3)c2)N(c2ccc(Cl)cc2)C(N)=N1` (configuration not stated), the Ratio in assay [1] is 8.9; in assay [4], 315; in [5], 911; in [8] it was 1100. Further, the Ki in assay [2] turned out to be 638 nM; in assay [3], 6.2 nM; in assay [6] it was 771 nM; in assay [7] it was 220 nM.
With `NC1=NC(c2cccc(OCCCOc3cc(Cl)c(Cl)cc3Cl)c2)N(c2cccc(Cl)c2)C(N)=N1` (configuration not stated), the Safety ratio in the assay on KB [9] was 1.3; in the assay on Vero [11], 3.5; in the assay with Vero [13], 6; in the assay on KB [14], 2.3; in the assay with Vero [15] it was 2.1; in the assay with BC [17] it was 3.3. The Safety ratio in the assay on BC [18] turned out to be 1.9; in the assay with KB [19] it was 0.8. For the same compound, the IC50 with Vero [10] was 18000 nM; in the assay on BC [12], 10000 nM; in the assay with KB [16], 7000 nM. Besides, the Ratio in assay [1] was found to be 0.7; in assay [4], 0.5; in assay [5], 1.1; in assay [8] it was 0.6. The Ki was 4.5 nM in assay [2], 2.6 nM in [3], 2.2 nM in assay [6] and 2 nM in [7].
Consider `Nc1nc(N)c(-c2cccc(Cl)c2)c(CCCOC(=O)c2ccccc2)n1`, for which the Safety ratio came to 4.4 with KB [9]; 32.1 in the assay on Vero [11]; 29 with Vero [13]; 4 in the assay on KB [14]; 8.1 with Vero [15]; 4.5 with BC [17]. The values for the Safety ratio in the assay with BC [18] and with KB [19] were 5 and 1.1, respectively. Further, the values for the IC50 with Vero [10], in the assay on BC [12] and with KB [16] were 61000 nM, 9500 nM and 8400 nM, respectively. Also, the figures for the Ki in assay [2], in assay [6] and in assay [7] were 3.6 nM, 0.8 nM and 0.8 nM, respectively. Further, the values for the Ratio in [4], in [5] and in [8] were 0.5, 2.4 and 0.5, respectively.
As to `CCCC1(C)N=C(N)N=C(N)N1c1ccc(Cl)cc1` (configuration not stated), the Ratio worked out at 2640 in [1], 160 in assay [4], 1270 in [5] and 1040 in assay [8]. Besides, the Ki in assay [2] amounted to 4430 nM; in assay [3], 9230 nM; in assay [6], 3650 nM; in assay [7], 560 nM.
`CCc1nc(N)nc(N)c1-c1ccccc1`: the Ki in assay [2] is 32 nM; in assay [6] it was 25 nM; in [7], 3 nM.
For `CC(C)C1(C)N=C(N)N=C(N)N1c1ccc(Cl)cc1` (configuration not stated), the Ratio in assay [1] was 1230; in assay [4], 37.5; in [5], > 274; in assay [8], 127. In addition, the Ki in [2] was > 10000 nM; in assay [3], 44800 nM; in assay [6], 4620 nM; in assay [7] it was 1370 nM.
On to `CC1(C)N=C(N)N=C(N)N1c1cccc(Cl)c1`, for which the IC50 in the assay on Vero [10] worked out at 49000 nM; in the assay on BC [12], 8900 nM; in the assay with KB [16] it was 4000 nM.
Turning to `NC1=NC(c2cccc(Oc3ccccc3)c2)N(c2ccc(Cl)cc2)C(N)=N1` (configuration not stated), the Ratio in [1] stood at 5.4; in assay [4], 47.1; in [5], 478; in assay [8], 264. Also, the Ki in [2] amounted to 239 nM; in assay [3] it was 2.7 nM; in assay [6] it was 132 nM; in assay [7], 23.6 nM.
For the compound `Nc1nc(N)c(-c2ccccc2)c(CCCOC(=O)c2ccccc2)n1`, the Ki in assay [2] is 14 nM; in [6], 2.7 nM; in assay [7], 0.7 nM. The Ratio in [4] was 0.2; in [5], 4.1; in assay [8], 0.8.
As for `CC(=O)OCCCc1nc(N)nc(N)c1-c1ccccc1`, the Ki in assay [2] turned out to be 237 nM; in [6], 18 nM; in assay [7], 5 nM. The Ratio came out at 0.5 in assay [4], 22.3 in assay [5] and 1.7 in [8].
In the case of `Nc1nc(N)c(-c2ccccc2)c(CCCO)n1`, the values for the Ki in [2], in [6] and in assay [7] were 549 nM, 121 nM and 58.5 nM, respectively. The results for the Ratio in assay [4], in assay [5] and in assay [8] were 0.7, 6.5 and 1.4, respectively.
Turning to `NC1=NC(c2ccccc2)N(c2ccc(Cl)cc2)C(N)=N1` (configuration not stated), the Ki amounted to 2440 nM in assay [2], 1870 nM in assay [6] and 196 nM in assay [7].
For the compound `CC(C)C1(C)N=C(N)N=C(N)N1c1cccc(Cl)c1` (configuration not stated), the Ratio in assay [1] was found to be 85; in assay [4], 7.7; in assay [5] it was 18.1; in assay [8] it was 8.4. The Ki in [2] amounted to 472 nM; in [3], 2180 nM; in assay [6], 213 nM; in assay [7] it was 196 nM.
In the case of `Nc1nc(N)c(-c2cccc(Cl)c2)c(CCCO)n1`, the Safety ratio with KB [9] was 5.3; in the assay on Vero [11], 11.7; in the assay with Vero [13], 20.3; with KB [14], 9.2; in the assay on Vero [15], 3.6; with BC [17] it was 13.6. Besides, the figures for the Safety ratio with BC [18] and in the assay with KB [19] were 7.9 and 1.6, respectively. In addition, the IC50 in the assay on Vero [10] came to 22300 nM; with BC [12], 15000 nM; in the assay with KB [16] it was 10100 nM. The values for the Ki in [2], in assay [6] and in assay [7] were 57 nM, 29 nM and 2.3 nM, respectively. The Ratio in [4] amounted to 0.25; in assay [5], 6.1; in [8], 3.2.
As for `Nc1nc(N)c(-c2cccc(Cl)c2)c(CCCOC(=O)OCc2ccccc2)n1`, the Safety ratio in the assay with KB [9] is on record as 0.8; with Vero [11] it was 2.7; with Vero [13], 2.7; with KB [14], 0.8; in the assay on Vero [15], 0.9; in the assay with BC [17], 1.9. Moreover, the Safety ratio in the assay with BC [18] came to 1.9; in the assay with KB [19] it was 0.3. Further, the IC50 with Vero [10] stood at 5200 nM; in the assay on BC [12], 3600 nM; in the assay on KB [16], 1600 nM. For the same compound, the values for the Ki in [2], in assay [6] and in assay [7] were 3.6 nM, 0.8 nM and 1.1 nM, respectively. For the same compound, the Ratio in assay [4] was found to be 0.9; in assay [5], 3; in assay [8], 0.7.
Turning to `CCCCCCC1(C)N=C(N)N=C(N)N1c1ccc(Cl)cc1` (configuration not stated), the Ratio in assay [1] is 1590; in assay [4], 18.8; in assay [5] it was 115; in [8], 69.6. Moreover, the Ki in assay [2] is 69.2 nM; in [3], 955 nM; in assay [6], 41.8 nM; in assay [7], 11.3 nM.
`CC(=O)OCCCc1nc(N)nc(N)c1-c1cccc(Cl)c1`: the Safety ratio in the assay with KB [9] is reported as 9.4; in the assay with Vero [11] it was 27.8; with Vero [13], 31.3; with KB [14], 10.6; with Vero [15], 9.4; in the assay with BC [17] it was 6.3. Moreover, the Safety ratio is listed as 5.6 in the assay on BC [18] and 3.2 in the assay on KB [19]. In addition, the IC50 amounted to 50000 nM with Vero [10], 10000 nM in the assay with BC [12] and 17000 nM in the assay on KB [16]. Also, the values for the Ki in assay [2], in [6] and in [7] were 31.4 nM, 3.2 nM and 1.8 nM, respectively. The Ratio in assay [4] was 0.6; in assay [5] it was 10.1; in [8] it was 1.
With `CCCOc1ccc(C2N=C(N)N=C(N)N2c2cccc(Cl)c2)cc1` (configuration not stated), the Safety ratio is given as 2.1 in the assay with KB [9]; >17.2 in the assay on Vero [11]; >200 in the assay on Vero [13]; 24 in the assay with KB [14]; >17.2 in the assay with Vero [15]; 120 with BC [17]. Further, the figures for the Safety ratio in the assay on BC [18] and in the assay with KB [19] were 10.3 and 2.1, respectively. Also, the figures for the IC50 in the assay with Vero [10], in the assay with BC [12] and in the assay with KB [16] were > 50000 nM, 30000 nM and 6000 nM, respectively. Besides, the Ki in assay [2] came to 2.7 nM; in assay [3] it was 9.3 nM; in [6] it was 0.5 nM; in [7], 2.1 nM.
